Source: ChEMBL document CHEMBL4616614, “Discovery of thieno[2,3-d]pyrimidin-4(3H)-one derivatives as a new class of ROCK inhibitors” (Bioorg Med Chem Lett, 2020)

How the values were obtained:
[1] = biological target: Rho-associated protein kinase 2 (Homo sapiens, UniProt O75116); experiment: Inhibition of recombinant human ROCK2 (11 to 552 residues) using KEAKEKRQEQIAKRRRLSSLRASTSKSGGSQK as substrate incubated for 40 mins in presence of [gamma-33P]ATP by radiometric scintillation assay
[2] = biological target: Rho-associated protein kinase 1 (Homo sapiens, UniProt Q13464); experiment: Inhibition of recombinant human ROCK1 (17 to 535 residues) using KEAKEKRQEQIAKRRRLSSLRASTSKSGGSQK as substrate incubated for 40 mins in presence of [gamma-33P]ATP by radiometric scintillation assay
Outline: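 IC50 values determined through a commercial kinase profiling service, with ATP at 10 µM.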

Sequence of Rho-associated protein kinase 1 (Q13464 whole entry, the tested form may be a part): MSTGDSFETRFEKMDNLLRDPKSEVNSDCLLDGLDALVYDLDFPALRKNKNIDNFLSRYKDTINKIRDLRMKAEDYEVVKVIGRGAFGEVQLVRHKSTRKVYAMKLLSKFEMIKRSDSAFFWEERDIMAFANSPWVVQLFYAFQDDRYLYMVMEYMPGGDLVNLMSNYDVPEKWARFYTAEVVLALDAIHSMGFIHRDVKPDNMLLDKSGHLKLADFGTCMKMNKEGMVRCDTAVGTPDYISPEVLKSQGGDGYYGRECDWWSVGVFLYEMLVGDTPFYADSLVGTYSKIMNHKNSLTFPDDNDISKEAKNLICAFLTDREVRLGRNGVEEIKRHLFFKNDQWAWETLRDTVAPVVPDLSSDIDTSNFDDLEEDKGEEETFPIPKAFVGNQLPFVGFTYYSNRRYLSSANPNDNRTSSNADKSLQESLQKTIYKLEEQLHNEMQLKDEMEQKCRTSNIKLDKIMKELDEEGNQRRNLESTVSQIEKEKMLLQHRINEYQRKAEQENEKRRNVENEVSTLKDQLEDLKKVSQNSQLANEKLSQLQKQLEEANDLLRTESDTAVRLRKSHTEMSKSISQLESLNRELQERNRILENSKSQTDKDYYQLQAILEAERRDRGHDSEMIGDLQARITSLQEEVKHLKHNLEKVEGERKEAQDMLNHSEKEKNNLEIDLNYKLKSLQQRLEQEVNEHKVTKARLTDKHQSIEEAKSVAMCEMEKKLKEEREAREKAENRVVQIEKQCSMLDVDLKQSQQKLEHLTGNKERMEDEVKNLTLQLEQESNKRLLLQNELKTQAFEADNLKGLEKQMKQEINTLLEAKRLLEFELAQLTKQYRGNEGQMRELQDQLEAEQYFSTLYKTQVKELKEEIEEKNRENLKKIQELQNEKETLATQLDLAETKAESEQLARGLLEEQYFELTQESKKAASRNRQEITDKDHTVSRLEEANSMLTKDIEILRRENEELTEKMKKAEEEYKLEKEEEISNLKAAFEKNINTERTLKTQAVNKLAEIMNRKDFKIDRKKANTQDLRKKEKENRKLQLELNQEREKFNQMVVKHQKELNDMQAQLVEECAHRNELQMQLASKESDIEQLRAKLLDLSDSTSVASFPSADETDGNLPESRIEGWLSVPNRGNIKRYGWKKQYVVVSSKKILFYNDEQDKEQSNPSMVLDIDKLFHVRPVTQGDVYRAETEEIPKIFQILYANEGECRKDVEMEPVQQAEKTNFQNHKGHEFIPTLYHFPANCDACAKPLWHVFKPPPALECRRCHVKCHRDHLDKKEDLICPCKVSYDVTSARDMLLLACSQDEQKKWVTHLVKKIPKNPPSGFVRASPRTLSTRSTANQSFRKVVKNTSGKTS
Sequence of Rho-associated protein kinase 2 (O75116 whole entry, the tested form may be a part): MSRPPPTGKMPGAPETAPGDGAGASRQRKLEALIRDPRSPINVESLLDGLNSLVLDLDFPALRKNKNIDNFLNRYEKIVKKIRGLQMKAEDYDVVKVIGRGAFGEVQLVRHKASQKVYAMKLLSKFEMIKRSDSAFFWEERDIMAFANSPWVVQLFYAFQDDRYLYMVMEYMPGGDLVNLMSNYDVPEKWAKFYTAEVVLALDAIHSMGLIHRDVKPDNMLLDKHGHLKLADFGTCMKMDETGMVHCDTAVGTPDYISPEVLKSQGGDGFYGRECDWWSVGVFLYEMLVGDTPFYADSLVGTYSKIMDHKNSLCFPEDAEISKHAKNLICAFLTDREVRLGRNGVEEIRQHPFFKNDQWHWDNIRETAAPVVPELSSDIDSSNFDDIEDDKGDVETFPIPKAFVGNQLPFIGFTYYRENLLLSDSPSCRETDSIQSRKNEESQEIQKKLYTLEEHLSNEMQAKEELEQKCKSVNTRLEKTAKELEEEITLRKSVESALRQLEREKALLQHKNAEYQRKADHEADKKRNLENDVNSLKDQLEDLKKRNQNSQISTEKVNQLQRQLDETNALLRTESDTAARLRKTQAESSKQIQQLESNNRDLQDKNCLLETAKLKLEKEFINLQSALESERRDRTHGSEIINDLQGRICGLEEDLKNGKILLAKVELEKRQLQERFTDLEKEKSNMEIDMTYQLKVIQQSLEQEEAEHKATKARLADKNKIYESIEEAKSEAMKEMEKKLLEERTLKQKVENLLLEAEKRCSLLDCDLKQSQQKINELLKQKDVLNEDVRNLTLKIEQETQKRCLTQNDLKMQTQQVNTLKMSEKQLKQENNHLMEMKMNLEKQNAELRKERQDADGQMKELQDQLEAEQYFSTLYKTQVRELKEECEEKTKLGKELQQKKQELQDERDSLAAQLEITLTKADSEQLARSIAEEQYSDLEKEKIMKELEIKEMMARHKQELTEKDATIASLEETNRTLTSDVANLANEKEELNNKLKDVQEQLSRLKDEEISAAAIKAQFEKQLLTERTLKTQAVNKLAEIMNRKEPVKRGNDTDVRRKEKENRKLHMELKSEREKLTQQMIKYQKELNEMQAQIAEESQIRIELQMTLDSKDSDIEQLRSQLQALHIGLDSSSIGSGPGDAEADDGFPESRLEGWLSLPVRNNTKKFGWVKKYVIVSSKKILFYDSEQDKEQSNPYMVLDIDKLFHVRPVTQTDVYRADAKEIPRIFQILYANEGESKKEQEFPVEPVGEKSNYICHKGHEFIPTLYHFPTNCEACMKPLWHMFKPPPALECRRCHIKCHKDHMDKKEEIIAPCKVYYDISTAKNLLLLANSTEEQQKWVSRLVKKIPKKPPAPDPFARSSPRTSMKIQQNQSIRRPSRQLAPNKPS

| SMILES | IC50 [1] [nM] | IC50 [2] [nM] |
| --- | --- | --- |
| COc1cccc(Cn2cnc3sc(-c4cccnc4)cc3c2=O)c1 | 3480 | > 10000 |
| COc1cccc(Cn2cnc3sc(-c4ccc(N)nc4)cc3c2=O)c1 | > 10000 | > 10000 |
| COc1cc(Cn2cnc3sc(-c4ccnc5[nH]ccc45)cc3c2=O)cc(OC)c1 | 4 | 74 |
| COc1cccc(Cn2cnc3sc(-c4ccc(-c5ccncc5)cc4)cc3c2=O)c1 | > 10000 | > 10000 |
| COc1cccc(Cn2cnc3sc(-c4ccc5[nH]ncc5c4)cc3c2=O)c1 | 2 | 20 |
| COc1ccc(Cn2cnc3sc(-c4ccnc(N)c4)cc3c2=O)cc1OC | 219 | > 10000 |
| COc1ccc(Cn2cnc3sc(-c4ccnc5[nH]ccc45)cc3c2=O)cc1 | 2 | 13 |
| COc1cccc(Cn2cnc3sc(-c4ccnc5[nH]ccc45)cc3c2=O)c1 | 1 | 4 |
| COc1cccc(Cn2cnc3sc(-c4cccc5[nH]ccc45)cc3c2=O)c1 | 583 | > 10000 |
| Nc1cc(-c2cc3c(=O)n(Cc4cccc(C(F)(F)F)c4)cnc3s2)ccn1 | 25 | 490 |
| COc1cccc(Cn2ccc3cc(-c4ccc5[nH]ncc5c4)ccc3c2=O)c1 | 107 | 1880 |
| COc1cccc(Cn2cnc3cc(-c4ccc5[nH]ncc5c4)ccc3c2=O)c1 | 88 | 3110 |
| COc1cccc(Cn2cnc3sc(-c4ccncc4)cc3c2=O)c1 | 6 | 45 |
| COc1cccc(Cn2cnc3sc(-c4ccnc(OC)c4)cc3c2=O)c1 | 6910 | > 10000 |
| COc1cccc(CN2CCc3cc(-c4ccc5[nH]ncc5c4)ccc3C2=O)c1 | 632 | 2060 |
| COc1cccc(Cn2cnc3sc(-c4ccnc(C)c4)cc3c2=O)c1 | 42 | 2510 |
| COc1ccc(Cn2cnc3sc(-c4ccnc(N)c4)cc3c2=O)cc1 | 46 | 1440 |
| O=c1c2cc(-c3ccnc4[nH]ccc34)sc2ncn1Cc1cccc(F)c1 | 1 | 13 |
| COc1cccc(Cn2ncc3cc(-c4ccc5[nH]ncc5c4)ccc3c2=O)c1 | 398 | > 10000 |
| COc1cccc(Cn2cnc3sc(-c4ccnc(Cl)c4)cc3c2=O)c1 | 501 | > 10000 |
| COc1ccc(Cn2cnc3sc(-c4ccnc5[nH]ccc45)cc3c2=O)cc1OC | 4 | 25 |
| O=c1c2cc(-c3ccnc4[nH]ccc34)sc2ncn1Cc1cccc(C(F)(F)F)c1 | 7 | 110 |
| COc1cccc(Cn2cnc3sc(-c4ccnc(N)c4)cc3c2=O)c1 | 1 | 18 |
| Nc1cc(-c2cc3c(=O)n(Cc4cccc(F)c4)cnc3s2)ccn1 | 5 | 34 |
| COc1cccc(Cn2cnc3sc(-c4ccnc(F)c4)cc3c2=O)c1 | 83 | 1050 |
| COc1cc(Cn2cnc3sc(-c4ccnc(N)c4)cc3c2=O)cc(OC)c1 | 58 | > 10000 |
